The values that follow come from ChEMBL document CHEMBL5154715, “Phenolic Lipids Derived from Cashew Nut Shell Liquid to Treat Metabolic Diseases” (J Med Chem, 2022).

Active and inactive are the calls of the source. The calls are words filed in the database; no cut-off is given here.

Data set [1] deals with T1, Peroxisome proliferator-activated receptor gamma (Homo sapiens) (UniProt P37231).
T1 sequence (whole entry): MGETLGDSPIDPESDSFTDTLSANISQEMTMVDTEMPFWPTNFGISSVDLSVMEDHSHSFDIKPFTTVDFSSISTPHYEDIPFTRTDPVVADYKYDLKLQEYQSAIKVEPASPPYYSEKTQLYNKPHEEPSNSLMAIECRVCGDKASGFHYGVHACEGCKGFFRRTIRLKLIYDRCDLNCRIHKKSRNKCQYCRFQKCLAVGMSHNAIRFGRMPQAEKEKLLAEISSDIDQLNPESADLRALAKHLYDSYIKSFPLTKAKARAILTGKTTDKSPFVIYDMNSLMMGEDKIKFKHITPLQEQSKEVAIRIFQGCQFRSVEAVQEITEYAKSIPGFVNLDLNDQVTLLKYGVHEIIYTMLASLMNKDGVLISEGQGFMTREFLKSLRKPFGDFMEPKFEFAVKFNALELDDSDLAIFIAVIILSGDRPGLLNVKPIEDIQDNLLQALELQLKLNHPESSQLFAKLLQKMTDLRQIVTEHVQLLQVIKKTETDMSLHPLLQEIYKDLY
Description: Agonist activity at human PPARgamma expressed in HEK293 cells assessed as maximal activity by luciferase/beta-galactosidase reporter gene assay relative to rosiglitazone. The data set is classed as cell-based. The method in brief: (§1)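 HEK293 cells in charcoal-stripped FBS, calcium phosphate co-transfected with GAL4-hPPAR LBD fusion, UAS-luciferase and β-galactosidase. Ligand added 6–8 h post transfection, full dose–response, harvested 14–16 h later. Luciferase normalized to β-galactosidase.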
(In general: Reporter assays use an easily measured gene product as a stand-in for the process of interest.)

The test system of a further data set is Danio rerio. Description: In vivo agonist activity at human GFP-tagged PPARalpha in transgenic zebrafish assessed as increase in GFP expression in heart at 1.5 uM measured after 14 hrs by microscopy.
The target of data set [2] is T1, Peroxisome proliferator-activated receptor gamma (Homo sapiens). Description: Agonist activity at human PPARgamma transfected in HEK293 cells assessed as relative luciferase unit at 50 uM measured after 16 hrs by luciferase reporter gene assay. The data set is classed as cell-based. To be noted: filed as agonist. The essentials: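 GAL4-hPPAR (α or γ) plus UAS-luciferase and β-galactosidase transiently co-transfected into HEK293 cells, then treated with 50 μM compound for 16 h. RLU = luciferase/β-galactosidase × time, vehicle (DMSO) set to 1. Mean ± SD, N = 3; one-way ANOVA with Holm–Šidák vs vehicle.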

The target in data set [3] is T2, Peroxisome proliferator-activated receptor delta (Homo sapiens) (UniProt Q03181).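 Further: reporter gene assay with luciferase read-out normalized to beta-galactosidase, measuring agonist activation of PPARδ expressed in HEK293 cells.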
T2 sequence (whole entry): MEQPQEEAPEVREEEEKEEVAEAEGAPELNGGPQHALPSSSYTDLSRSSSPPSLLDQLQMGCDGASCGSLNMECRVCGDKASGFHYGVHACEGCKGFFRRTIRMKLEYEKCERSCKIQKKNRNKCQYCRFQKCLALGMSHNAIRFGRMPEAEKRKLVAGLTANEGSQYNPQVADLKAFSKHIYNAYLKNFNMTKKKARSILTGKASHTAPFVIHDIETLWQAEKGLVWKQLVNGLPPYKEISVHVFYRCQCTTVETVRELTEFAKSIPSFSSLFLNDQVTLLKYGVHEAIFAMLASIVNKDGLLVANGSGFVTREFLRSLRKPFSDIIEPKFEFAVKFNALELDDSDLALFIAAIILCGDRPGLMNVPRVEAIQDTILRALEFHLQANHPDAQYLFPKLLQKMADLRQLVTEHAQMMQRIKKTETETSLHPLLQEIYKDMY

The target of data set [4] is T3, Peroxisome proliferator-activated receptor gamma (Mus musculus) (UniProt P37238).
T3 sequence (whole entry): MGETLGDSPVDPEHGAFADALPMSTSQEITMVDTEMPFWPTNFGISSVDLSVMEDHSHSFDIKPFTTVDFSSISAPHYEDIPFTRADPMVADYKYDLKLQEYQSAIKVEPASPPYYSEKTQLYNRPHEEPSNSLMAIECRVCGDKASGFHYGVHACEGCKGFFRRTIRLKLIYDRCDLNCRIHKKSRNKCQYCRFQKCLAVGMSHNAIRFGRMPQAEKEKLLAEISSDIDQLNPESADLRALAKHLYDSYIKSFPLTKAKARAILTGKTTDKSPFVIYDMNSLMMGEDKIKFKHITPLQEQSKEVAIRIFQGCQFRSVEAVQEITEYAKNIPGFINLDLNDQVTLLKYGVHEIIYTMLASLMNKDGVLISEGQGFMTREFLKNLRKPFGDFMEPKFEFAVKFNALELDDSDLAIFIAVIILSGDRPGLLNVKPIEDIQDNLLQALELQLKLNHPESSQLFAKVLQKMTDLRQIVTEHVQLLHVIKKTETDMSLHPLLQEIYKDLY
As to the kind of experiment: Agonist activity at human PPARgamma in mouse 3T3-L1 cells assessed as induction of adipogenic differentiation at 25 uM measured after 11 days by Oil Red O staining analysis. The format is cell-based. To be noted: filed as agonist, time 11.0 day. The essentials: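 3T3-L1 cells differentiated for 11 days (IBMX/dexamethasone/insulin induction, then insulin, then maintenance medium) with 25 μM compound or 10 μM rosiglitazone from day 0. Cells formalin-fixed and stained with 0.6% Oil Red O. Lipid quantified spectrophotometrically after dye extraction.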

Data set [5] addresses T4, Peroxisome proliferator-activated receptor gamma (Homo sapiens, UniProt P37231).
T4 sequence (P37231 whole entry): T1 sequence (whole entry)
As to the kind of experiment: Agonist activity at human PPARgamma expressed in HEK293 cells by luciferase/beta-galactosidase reporter gene assay. The data set is classed as cell-based. The essentials:
as §1

Data set [6] deals with T5, Peroxisome proliferator-activated receptor alpha (Mus musculus) (UniProt P23204).
T5 sequence (whole entry): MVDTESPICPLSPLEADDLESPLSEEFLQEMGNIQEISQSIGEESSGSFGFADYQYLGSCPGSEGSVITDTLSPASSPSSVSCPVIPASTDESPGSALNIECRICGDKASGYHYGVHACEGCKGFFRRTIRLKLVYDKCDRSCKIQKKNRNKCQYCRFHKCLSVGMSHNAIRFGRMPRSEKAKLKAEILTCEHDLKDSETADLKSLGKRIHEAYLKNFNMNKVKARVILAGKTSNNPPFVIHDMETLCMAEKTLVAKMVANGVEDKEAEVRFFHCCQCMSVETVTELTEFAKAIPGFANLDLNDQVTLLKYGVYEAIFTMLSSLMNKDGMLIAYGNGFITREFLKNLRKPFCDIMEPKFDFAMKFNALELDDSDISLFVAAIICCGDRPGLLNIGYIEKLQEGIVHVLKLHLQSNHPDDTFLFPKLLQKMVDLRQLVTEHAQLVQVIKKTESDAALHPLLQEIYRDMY
As to the kind of experiment: Agonist activity at human PPARalpha in mouse hepatocytes assessed as induction of Fgf21 mRNA expression at 50 uM incubated for 16 hrs by quantitative real-time PCR analysis. The format is cell-based. To be noted: Hepatocyte, filed as agonist. The method in brief:
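Collagenase-perfused mouse primary hepatocytes from WT mice, plated 2 h in attachment medium, overnight in M199 with 5% charcoal-stripped FBS and 1 nM insulin. Treated next day in serum-free M199 with 50 μM compound for 16 h. RNA qPCR (SYBR Green), comparative Ct method.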
(Quantitative PCR measures a nucleic acid by following its amplification.)

The nature of data set [7]: Tmax in C57BL/6 mouse at 100 mg/kg, po measured upto 24 hrs by LC-MS/MS analysis. To be noted: in vivo.

Regarding `CCCCCCCCCCCCCCCc1cccc(OC(C)=O)c1C(=O)O`, the Emax in data set [1] (filed as agonist) is greater than 90%. Besides, the outcome (in the data set on Danio rerio; in data set [2]; in data set [4]) was Active. Besides, in data set [3] (HEK293), the EC50 was greater than 50 µM.

In the case of `CCCCCC/C=C\CCCCCCCc1cccc(OC(C)(C)C(=O)O)c1`, the EC50 worked out at 1.78 µM in data set [5] and 21 µM in data set [3] (HEK293, filed as agonist). In addition, the Emax in data set [1] (filed as agonist) was greater than 90%. In addition, the outcome in data set [2], in data set [6] and in data set [4] was Active.

In the case of `CCCCCCCCCCCCCCCc1cccc(OC(C)(C)C(=O)O)c1`, the concentration giving a half-maximal response (EC50) in data set [5] is 0.9 µM; in data set [3] (HEK293, filed as agonist) it was 33 µM. Also, the Tmax in data set [7] came out at 4 h. Also, the Emax in data set [1] was 30%. The result in data set [2], in data set [6] and in data set [4] was Active.

For orientation: EC50 means the concentration giving half of the maximal effect. Read a high EC50 as a need for much substance. A word on the Tmax: it is the time from dosing to the highest level.
